Compound activity from PubChem BioAssay.
HKDC1 activator – activators of human hexokinase HKDC1; recombinant HKDC1, G6PDH/diaphorase resazurin fluorescence; hits give low values; activity change, negative = activation, % at 20 µM; 340,000 compounds, 0.056% hits;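 active means activation of 40% or more at 20 µM, a change of -40% or lower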
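System: in-house human HKDC1 enzyme, G6PDH and diaphorase coupling enzymes; Quantity: 5 µg/mL HKDC1 final; Buffer or medium: Tris/MgCl2 buffer, pH 8.0; Dosing: single compound dose of 20 µM, 1% DMSO final; Times: 90 min reaction at room temperature, dark; Detection: coupled resazurin-to-resorufin fluorescence, Ex 525/Em 613 nm.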
Numbers stand for hits; 0 = inactive. Not all results are given here.

SMILES | HKDC1 activator
O=c1nc(/C=C/c2ccc(Cl)cc2Cl)cc(C(F)(F)F)[nH]1 | 0
O=C1NC(=S)NC(=O)C1=Cc1ccc2c(c1)CCN2CCCCl | 0
CC[C@H](C)/C=C(C)/C=C/C1=CC2=C(Cl)C(=O)[C@](C)(OC(C)=O)C(=O)C2=CO1 | 0
CCOC(=O)c1c(-n2c(C)cc(C=C3C(=O)NC(=S)NC3=O)c2C)sc2c1CCCC2 | 0
Brc1ccc(C2N3CCCN23)cc1 (stereo not given) | -79.3
CCN(CC)CCCNC(=O)c1c(O)c2ccccc2n(Cc2ccccc2)c1=O | 0
O=C1NC(=O)N(Cc2ccco2)C(=O)/C1=C/c1ccc(-c2cccc([N+](=O)[O-])c2)o1 | 0
CC(=NNC(=S)N1CC2CCC(CC2)C1)c1nccs1 | -43.2
Cc1ccc(N2C(=O)NC(=O)/C(=C\c3cc(C)n(-c4sc5c(c4C#N)CCCC5)c3C)C2=O)cc1 | 0
Cc1cc(O)c2c(c1)C(=O)C13C(=C2O)C(=O)[C@H]2[C@@H](O)[C@@H]1[C@H]1[C@H](O)[C@@H]3C(=O)C3=C(O)c4c(O)cc(C)cc4C(=O)C312 (stereo not given in full) | 0
